# Measured values pooled from the literature.
# Protocols differ between the studies behind these lines.
# ST14: Suppressor of tumorigenicity 14 protein (ST14, Homo sapiens, UniProt Q9Y5Y6)
# CDK2 with cyclin A2: Cyclin-dependent kinase 2, with cyclin A2 (CDK2, Homo sapiens, UniProt P24941)
# Oprd1: Delta-type opioid receptor (Oprd1, Rattus norvegicus, UniProt P33533)
Structure (SMILES),target,test,setting,quantity,result
N=C(N)NCCC[C@H](NC(=O)[C@H](Cc1cccc2ccccc12)NC(=O)[C@H](Cc1cscn1)NC(=O)CCc1ccccc1)C(=O)c1nc2ccccc2s1,ST14,"enzyme activity, inhibitor",0.1 µM,remaining activity,6%
CNc1ncc2c(/C=C/C(=O)N3CCC(OC)CC3)nn(Cc3cccc(C(F)(F)F)c3)c2n1,"Mitogen-activated protein kinase kinase kinase 14 (MAP3K14, Homo sapiens, UniProt Q99558)","enzyme activity, inhibitor, radiometric",1 µM,remaining activity,105%
CC(=O)Nc1c(N)nc(SCC(=O)N/N=C/c2ccc([N+](=O)[O-])cc2)[nH]c1=O,CDK2 with cyclin A2,"enzyme activity, inhibitor",5 nM,inhibition,8.37%
CC(C)(C)C[C@H](NC(=O)[C@H](Cc1cscn1)NC(=O)CCc1ccccc1)C(=O)N[C@@H](CCCNC(=N)N)C(=O)c1nc2ccccc2s1,ST14,"enzyme activity, inhibitor",0.1 µM,remaining activity,34%
COc1cc(-c2cncc3c2CN(C)Cc2cc(N4CCNCC4)ccc2-3)cc(OC)c1OC,"Tyrosine-protein kinase Fyn (FYN, Homo sapiens, UniProt P06241)","enzyme activity, inhibitor",1 µM,remaining activity,94%
CC(=O)Nc1c(N)nc(SCC(=O)NN)[nH]c1=O,CDK2 with cyclin A2,"enzyme activity, inhibitor",0.1 µM,inhibition,41.2%
N=C(N)NCCC[C@H](NC(=O)[C@@H]1CCCN1C(=O)[C@H](Cc1cscn1)NC(=O)CCc1ccccc1)C(=O)c1nc2ccccc2s1,ST14,"enzyme activity, inhibitor",0.1 µM,remaining activity,61%
C=CC(=O)N1CCC(COCC(=O)N2CCN(c3nc(-c4cnc(N)nc4C(F)F)nc(N4CCOC[C@@H]4C)n3)CC2)CC1,"Mitogen-activated protein kinase 6 (MAPK6, Homo sapiens, UniProt Q16659)","binding, competition with immobilised ligand",1 µM,remaining binding,100%
N=C(N)NCCC[C@H](NC(=O)[C@@H](NC(=O)[C@H](Cc1cscn1)NC(=O)CCc1ccccc1)c1ccccc1)C(=O)c1nc2ccccc2s1,ST14,"enzyme activity, inhibitor",0.1 µM,remaining activity,33%
C[C@H]1c2nc3ccccc3c(-c3ccccc3)c2[C@H]2C[C@@H]1N(Cc1ccccc1)C[C@]2(C)O,Oprd1,"ligand displacement, radioligand",1 µM,inhibition,0%
O=C(COP(=O)(O)O)[C@@H](O)[C@H](O)[C@H](O)COP(=O)(O)O,"Glyceraldehyde-3-phosphate dehydrogenase (GAPDH, Homo sapiens, UniProt P04406)",thermal stability,"5 mM, lysate",ΔTm,5.9 °C
CNC(=O)c1cc(Oc2ccc(NC(=O)Nc3ccc(Cl)c(C(F)(F)F)c3)cc2)ccn1,CDK2 with cyclin A2,"enzyme activity, inhibitor",10 nM,inhibition,36.7%
N=C(N)NCCC[C@H](NC(=O)[C@H](Cc1cccc(I)c1)NC(=O)[C@H](Cc1cscn1)NC(=O)CCc1ccccc1)C(=O)c1nc2ccccc2s1,ST14,"enzyme activity, inhibitor",0.1 µM,remaining activity,79%
Cc1cc([C@@H](C)Nc2ccccc2C(=O)O)c2nc(N3CCC(F)(F)CC3)c(C#N)c(=O)n2c1,"Serine/threonine-protein kinase pim-1 (PIM1, Homo sapiens, UniProt P11309)","binding, competition with immobilised ligand",1 µM,remaining binding,100%
C[C@H]1C(=O)/C(=C/c2ccccc2)[C@H]2C[C@@H]1N(Cc1ccccc1)C[C@@]2(C)O,Oprd1,"ligand displacement, radioligand",1 µM,inhibition,16%
